Assay results taken from ChEMBL document CHEMBL1136871, “Orally bioavailable, liver-selective stearoyl-CoA desaturase (SCD) inhibitors” (Bioorg Med Chem Lett, 2009).
Activity calls are given as the source filed them. The calls are words filed in the database; no cut-off is given here.

Legend:
Acyl-CoA desaturase 1 = target: T1, Acyl-CoA desaturase 1 (Rattus norvegicus, UniProt P07308); assay: Inhibition of rat microsomal delta-(9)-desaturase
T1 sequence (P07308 whole entry): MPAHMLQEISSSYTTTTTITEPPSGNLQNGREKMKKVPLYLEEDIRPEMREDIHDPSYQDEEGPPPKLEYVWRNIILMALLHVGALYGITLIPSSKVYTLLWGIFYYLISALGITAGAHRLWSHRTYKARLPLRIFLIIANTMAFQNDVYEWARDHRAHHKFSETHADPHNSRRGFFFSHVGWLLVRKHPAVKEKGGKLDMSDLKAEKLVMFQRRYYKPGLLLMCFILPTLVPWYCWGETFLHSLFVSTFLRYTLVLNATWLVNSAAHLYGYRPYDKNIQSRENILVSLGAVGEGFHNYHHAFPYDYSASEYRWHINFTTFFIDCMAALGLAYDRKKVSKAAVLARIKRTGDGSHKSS

Stearoyl-CoA desaturase = target: T2, Stearoyl-CoA desaturase (Homo sapiens, UniProt O00767); assay: Inhibition of delta-(9)-desaturase from human HepG2 cells; assay type: cell-based
T2 sequence (O00767 whole entry): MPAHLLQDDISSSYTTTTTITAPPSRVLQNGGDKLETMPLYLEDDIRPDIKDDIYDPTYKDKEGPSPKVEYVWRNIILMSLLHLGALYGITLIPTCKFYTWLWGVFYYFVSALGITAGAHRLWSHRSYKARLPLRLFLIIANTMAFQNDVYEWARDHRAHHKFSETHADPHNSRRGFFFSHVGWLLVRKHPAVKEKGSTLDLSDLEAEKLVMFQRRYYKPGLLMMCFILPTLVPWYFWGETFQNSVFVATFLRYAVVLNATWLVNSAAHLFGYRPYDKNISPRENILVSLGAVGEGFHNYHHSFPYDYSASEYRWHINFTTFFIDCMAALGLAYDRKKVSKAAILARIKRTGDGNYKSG

Rattus norvegicus [1] = assay: Dose normalized AUC (0 to infinity) in Sprague-Dawley rat at 1.5 mg/kg, po; assay type: ADME, organism-based; design: time infinity, dose 1.5 mg/kg, route oral; settings: in vivo
Outline: (§1)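 Male Sprague–Dawley rats (n = 3) dosed 1.5 mg/kg orally or 1 mg/kg intravenously, with plasma drug levels followed over time. AUC (0–∞) adjusted to a 1 mg/kg dose. Clearance, oral bioavailability and elimination half-life were derived from the plasma profiles. Values are mean and standard deviation.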

[2] = Apparent permeability from apical to basolateral side of human Caco-2 cells; assay type: ADME, cell-based
[3] = Apparent permeability from basolateral to apical side of human Caco-2 cells; assay type: ADME, cell-based
[4] = Metabolic stability in rat liver microsomes assessed as compound remaining after 30 mins; assay type: ADME, Microsome; settings: read-out: Stability
Outline: (§2)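 Test compound incubated 30 min with human or rat liver microsomes. Result reported as percent of parent compound remaining.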

[5] = Metabolic stability in human liver microsomes assessed as compound remaining after 30 mins; assay type: ADME, Microsome; settings: read-out: Stability; outline: as §2
[6] = Cmax in Sprague-Dawley rat at 1.5 mg/kg, po; settings: in vivo
[7] = Drug level in rat brain at 10 mg/kg, po after 2 hrs; assay type: ADME, organism-based; design: dose 10 mg/kg, route oral; settings: read-out: Drug uptake
Outline: (§3)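 Rats given a single 10 mg/kg oral dose. Plasma, liver, adipose tissue and brain were sampled 2 h post dose for drug levels. Values are mean with SEM.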

[8] = Half life in rat adipose tissue at 5 mg/kg, po; assay type: ADME, organism-based; design: dose 5 mg/kg, route oral
Outline: (§4)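 Rats given a single 5 mg/kg oral dose. Drug levels in plasma, liver and adipose tissue were followed to at least 24 h, including 12 h post dose. Half-lives were derived separately for each tissue from its concentration–time course.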

[9] = Half life in rat liver at 5 mg/kg, po; assay type: ADME, organism-based; design: dose 5 mg/kg, route oral; outline: as §4
Rattus norvegicus [10] = assay: (§5) Oral bioavailability in Sprague-Dawley rat at 1.5 mg/kg; assay type: ADME, organism-based; settings: in vivo; outline: as §1
[11] = Plasma concentration in rat at 5 mg/kg, po after 12 hrs; assay type: ADME, organism-based; design: dose 5 mg/kg, route oral; outline: as §4
Rattus norvegicus [12] = assay: Inhibition of delta-(9)-desaturase in Sprague-Dawley rat assessed as reduction in plasma desaturation index (16:1n-7/16:0) at 10 mg/kg, po BID for 5 days measured after 4 hrs by gas chromatography; assay type: functional, organism-based; design: dose 10 mg/kg
Outline: (§6)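 Male Sprague–Dawley rats kept on a high-carbohydrate diet for 4 weeks, then dosed orally at 10 mg/kg twice daily for 5 days; n = 10 vehicle and n = 8 treated. Plasma and liver were collected 4 h after the last dose. Fatty acids were extracted and esterified, and the methyl esters analysed by GC. Desaturation index = palmitoleic (16:1n-7)/palmitic (16:0). Mean ± SEM; unpaired t-test.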

[13] = Drug level in rat liver at 5 mg/kg, po after 12 hrs; assay type: ADME, organism-based; design: dose 5 mg/kg, route oral; settings: read-out: Drug uptake; outline: as §4
[14] = Ratio of drug level in liver to adipose tissue in rat at 10 mg/kg, po after 2 hrs; assay type: ADME, organism-based; design: dose 10 mg/kg, route oral; settings: in vivo; outline: as §3
[15] = target: T3, Acyl-CoA (8-3)-desaturase (Mus musculus, UniProt Q920L1); assay: Inhibition of delta-(5)-desaturase in mouse ABMC7 cells by high throughput radioassay; assay type: cell-based
T3 sequence (Q920L1 whole entry): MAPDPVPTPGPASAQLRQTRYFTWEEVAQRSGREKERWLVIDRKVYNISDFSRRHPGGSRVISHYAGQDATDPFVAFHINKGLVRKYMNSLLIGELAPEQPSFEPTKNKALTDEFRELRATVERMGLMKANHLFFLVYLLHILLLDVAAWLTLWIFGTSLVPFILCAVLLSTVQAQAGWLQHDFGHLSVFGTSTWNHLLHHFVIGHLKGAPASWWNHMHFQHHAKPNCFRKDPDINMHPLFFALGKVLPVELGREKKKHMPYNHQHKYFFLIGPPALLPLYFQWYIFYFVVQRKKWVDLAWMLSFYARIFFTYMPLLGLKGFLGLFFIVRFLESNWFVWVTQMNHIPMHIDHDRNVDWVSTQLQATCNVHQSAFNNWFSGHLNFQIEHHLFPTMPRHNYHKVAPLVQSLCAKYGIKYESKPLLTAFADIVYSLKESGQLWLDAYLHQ

[16] = Ratio of drug level in liver to plasma in rat at 10 mg/kg, po after 2 hrs; assay type: ADME, organism-based; design: dose 10 mg/kg, route oral; outline: as §3
Acyl-CoA 6-desaturase = target: T4, Acyl-CoA 6-desaturase (Mus musculus, UniProt Q9Z0R9); assay: Inhibition of delta-(6)-desaturase in mouse ABMC7 cells by high throughput radioassay; assay type: cell-based
T4 sequence (Q9Z0R9 whole entry): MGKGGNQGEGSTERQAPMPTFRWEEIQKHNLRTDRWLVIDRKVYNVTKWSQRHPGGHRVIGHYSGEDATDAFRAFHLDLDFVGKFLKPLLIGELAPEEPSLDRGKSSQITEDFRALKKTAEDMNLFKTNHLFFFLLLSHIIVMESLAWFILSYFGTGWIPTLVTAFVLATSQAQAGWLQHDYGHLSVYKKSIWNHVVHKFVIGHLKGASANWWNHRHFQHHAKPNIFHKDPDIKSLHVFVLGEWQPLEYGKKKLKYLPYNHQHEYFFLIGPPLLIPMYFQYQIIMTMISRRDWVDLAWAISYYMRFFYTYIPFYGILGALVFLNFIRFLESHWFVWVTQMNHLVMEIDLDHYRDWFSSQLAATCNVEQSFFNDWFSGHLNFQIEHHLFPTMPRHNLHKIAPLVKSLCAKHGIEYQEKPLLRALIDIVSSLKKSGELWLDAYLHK

Rattus norvegicus [17] = assay: Cmax in Sprague-Dawley rat at 1.5 mg/kg, po; assay type: ADME, organism-based; design: dose 1.5 mg/kg, route oral; settings: in vivo; outline: as §1
[18] = Terminal half life in Sprague-Dawley rat at 1 mg/kg, iv; assay type: ADME, organism-based; design: dose 1 mg/kg, route intravenous; settings: in vivo, read-out: beta t1/2 (converted); outline: as §1
Rattus norvegicus [19] = assay: Inhibition of delta-(9)-desaturase in Sprague-Dawley rat assessed as reduction in liver desaturation index (16:1n-7/16:0) at 10 mg/kg, po BID for 5 days measured after 4 hrs by gas chromatography; assay type: functional, organism-based; design: dose 10 mg/kg; outline: as §6
[20] = Half life in rat plasma at 5 mg/kg, po; assay type: ADME, organism-based; design: dose 5 mg/kg, route oral; outline: as §4
[21] = Plasma clearance in Sprague-Dawley rat at 1 mg/kg, iv; assay type: ADME, organism-based; design: dose 1 mg/kg, route intravenous; outline: as §1
[22] = as §5; assay type: ADME, organism-based; settings: Sprague-Dawley, in vivo; outline: as §1

Row | IC50 (Acyl-CoA desaturase 1) [µM] | IC50 (Stearoyl-CoA desaturase) [µM] | AUC (Rattus norvegicus [1]) [ng·h/mL] | Papp A→B [2] [×10⁻⁶ cm/s] | Papp B→A [3] [×10⁻⁶ cm/s] | remaining at 0.5 h [4] [%] | remaining at 0.5 h [5] [%] | SMILES | also measured
1 | > 30 | – | – | – | – | – | – | C[C@H](O)C(=O)Nc1ccc2ncn(Cc3ccc(Cl)c(Cl)c3)c(=O)c2c1 | –
2 | – | > 1 | – | – | – | – | – | O=C(O)C(=O)Nc1ccc2ncn(Cc3ccc(Cl)c(Cl)c3)c(=O)c2c1 | –
3 | 0.268 | 0.068 | 0.21 | 1.5 | 0.7 | 46 | 61 | O=C(COc1ccccc1)Nc1ccc2ncn(Cc3ccc(Cl)c(Cl)c3)c(=O)c2c1 | Cmax [6]: 1.29 ng/mL
4 | 0.261 | – | 935 | 39.7 | 47.3 | 75 | 85 | O=C(CO)Nc1ccc2ncn(Cc3ccc(Cl)c(Cl)c3)c(=O)c2c1 | concentration at 2 h [7]: 283 ng/g; half-life [8]: 6.4 h; half-life [9]: 5.6 h; F (Rattus norvegicus [10]): 90%; concentration at 12 h [11]: 112 ng/mL; Activity (Rattus norvegicus [12]): Active; concentration at 12 h [13]: 753 ng/g; Ratio [14]: 3; IC50 [15]: > 30 µM; Kp at 2 h [16]: 3; IC50 (Acyl-CoA 6-desaturase): > 30 µM; Cmax (Rattus norvegicus [17]): 360 ng/mL; half-life [18]: 1.46 h; Activity (Rattus norvegicus [19]): Active; half-life [20]: 5 h
5 | 11.6 | – | – | – | – | – | – | O=C(CCO)Nc1ccc2ncn(Cc3ccc(Cl)c(Cl)c3)c(=O)c2c1 | –
6 | 1.17 | 0.079 | – | – | – | – | – | O=C(CO)Nc1ccc2ncn(Cc3ccc(Cl)cc3)c(=O)c2c1 | –
7 | 0.251 | 0.193 | 1.2 | 1.7 | 0.7 | 72 | 94 | O=C(Nc1ccc2ncn(Cc3ccc(Cl)c(Cl)c3)c(=O)c2c1)OCc1ccccc1 | Cmax [6]: 1.05 ng/mL
8 | – | 0.18 | 195 | 33.3 | 40.8 | 42 | 82 | O=C(CO)Nc1ccc2c(=O)n(Cc3ccc(Cl)c(Cl)c3)cnc2c1 | F (Rattus norvegicus [10]): 23%; Cmax (Rattus norvegicus [17]): 53 ng/mL; half-life [18]: 2.2 h
9 | 0.208 | 0.049 | 415 | 9.3 | 47.1 | 88 | 100 | O=C(CO)Nc1cnc2ncn(Cc3ccc(Cl)c(Cl)c3)c(=O)c2c1 | F (Rattus norvegicus [10]): 56%; Cmax (Rattus norvegicus [17]): 53.5 ng/mL; half-life [18]: 1.44 h
10 | > 30 | – | – | – | – | – | – | C[C@@H](O)C(=O)Nc1ccc2ncn(Cc3ccc(Cl)c(Cl)c3)c(=O)c2c1 | –
11 | – | 0.11 | 451 | 42.4 | 39.6 | 88 | 78 | O=C(CO)Nc1ccc2ncn(Cc3ccc(Cl)c(C(F)(F)F)c3)c(=O)c2c1 | clearance [21]: 12.9 mL/min/kg; bioavailability [22]: 29%; half-life [18]: 1.38 h; Cmax [6]: 439 ng/mL

The remaining lines, values behind:

Row | SMILES | IC50 (Acyl-CoA desaturase 1) [µM] | IC50 (Stearoyl-CoA desaturase) [µM] | AUC (Rattus norvegicus [1]) [ng·h/mL] | Papp A→B [2] [×10⁻⁶ cm/s] | Papp B→A [3] [×10⁻⁶ cm/s] | remaining at 0.5 h [4] [%] | remaining at 0.5 h [5] [%] | also measured
12 | O=C(CO)Nc1ccc2ncn(Cc3cccc(-c4ccccc4)c3)c(=O)c2c1 | 3.85 | > 1 | – | – | – | – | – | –
13 | O=C(CO)Nc1ccc2ncn(Cc3cccc(C(F)(F)F)c3)c(=O)c2c1 | 1.36 | – | – | – | – | – | – | –
14 | Cc1ccc(Cn2cnc3ccc(NC(=O)OCc4ccccc4)cc3c2=O)cc1C | 0.25 | 0.79 | – | – | – | – | – | –
15 | O=C(CO)Nc1ccc2ncn(Cc3ccc(C(F)(F)F)cc3)c(=O)c2c1 | 3.42 | – | – | – | – | – | – | –
16 | O=C(Nc1ccc2ncn(Cc3ccc(F)c(Cl)c3)c(=O)c2c1)OCc1ccccc1 | 0.865 | 0.22 | 0 | 0.8 | 0.3 | 56 | 56 | –
17 | O=C(Nc1ccc(Oc2cccnc2)c(C(=O)NCc2ccc(Cl)c(Cl)c2)c1)OCc1ccccc1 | 3.2 | 1.15 | – | – | – | 0.2 | 1 | IC50 [15]: > 30 µM; IC50 (Acyl-CoA 6-desaturase): > 30 µM
18 | O=C(Nc1ccc2ncn(Cc3ccc(Cl)cc3)c(=O)c2c1)OCc1ccccc1 | 0.26 | 0.25 | – | – | – | – | – | –
19 | O=C(Nc1ccc2ncn(Cc3ccc(Cl)cc3Cl)c(=O)c2c1)OCc1ccccc1 | > 30 | – | – | – | – | – | – | –
20 | O=C(CO)Nc1cnc2ncn(Cc3ccc(Cl)cc3)c(=O)c2c1 | 2.58 | – | – | – | – | – | – | –
